The text below walks through data of ChEMBL document CHEMBL1124291, “New actinomycin D analogues as superior chemotherapeutic agents against primary and advanced colon tumors and colon xenografts in nude mice” (J Med Chem, 1988).

The species entered for data set [1] is Rattus norvegicus. Kind of data set: The formation of adrenochrome from epinephrine in the presence of SOD(super oxide dismutase); + denotes ' Inhibited'. The class given is functional. An outline of the steps:
(§1)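 Drug-stimulated superoxide generation with rat liver microsomal enzymes and NADPH as cofactor. NADPH oxidation was read at 340 nm. Adrenochrome formed from epinephrine was read at 480 nm, with or without superoxide dismutase. % stimulation = [(drug-stimulated rate − basal rate)/basal rate] × 100. Values are mean ± standard error of triplicate analyses.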

The species entered for data set [2] is Rattus norvegicus. Kind of data set: Stimulation of NADPH oxidation in the presence of rat liver microsomes. Format: functional. An outline of the steps:
as §1

Data set [3] concerns P388 (Mus musculus). Kind of data set: 50% inhibition of incorporation of precursor [3H]thymidine into DNA P388 cell lines. Conditions: P388, 2 h.
Data set [4] concerns MC-38. Kind of data set: Activity against advanced carcinoma C38 tumor in CDF1 Mice at dose 0.30 mg/kg measured as % inhibition of tumor. Format: functional. The note with it: Mus musculus.
The subject of data set [5] is MC-38. Description: Number of toxic deaths/number of mice in a group of non tumored mice treated in parallel with the tumor-bearing mice and observed for 100 days at a dose 0.60 mg/kg; value given as 0/9. Format: functional, Mus musculus. Conditions: dose 0.6 mg/kg. Summed up:
(§2)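 Non-tumored CDF1 mice were treated in parallel with colon 38 tumor-bearing mice: iv injections on days 1, 5 and 9, groups of nine. Deaths were counted over 100 days of observation and reported as toxic deaths / mice in group.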

For data set [6], the system named is MC-38. Kind of data set: Number of toxic deaths/number of mice in a group of non tumored mice treated in parallel with the tumor-bearing mice and observed for 100 days at a dose 0.30 mg/kg; value given as 0/9. The class given is functional, Mus musculus. The note with it: dose 0.3 mg/kg. An outline of the steps:
as §2

The test system of data set [7] is MC-38. Kind of data set: Activity against advanced carcinoma C38 tumor in CDF1 Mice at dose 0.60 mg/kg measured as % inhibition of tumor. Format: functional. The note with it: Mus musculus.
The subject of data set [8] is B16. Description: in vivo Antitumor activity against B16 melanoma cells at dose 300 ug/Kg /inj measured as mean survival time (MST). The class given is functional, Mus musculus. An outline of the steps: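 B16 melanoma implanted ip on day 0 as 0.2 mL of a 1:5 (weight/volume) brei, in groups of nine BDF₁ mice; drugs given ip. MST is the median survival time in days, with the range of days of death of individual animals; % ILS is percent increase in life span, with survivors on day 65 over total injected.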

Data set [9] concerns P388. Kind of data set: 50% inhibition of incorporation precursor [14C]uridine into RNA P388 cell lines. Format: functional, cell-based. The note with it: Mus musculus.
For data set [10], the system named is MC-38. Kind of data set: Mean survival time of treated / untreated group x100. (number of over 100-day survivors/number of total mice in the group) at a dose 0.60 mg/kg. Format: functional, Mus musculus. The note with it: dose 0.6 mg/kg. An outline of the steps: (§3)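 CDF1 mice were implanted sc on day 0 with colon 38 adenocarcinoma fragments (70 mg) and given iv drug on days 1, 5 and 9. %T/C = median survival of treated / untreated × 100. Number of mice surviving over 100 days / group total is given in parentheses.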

The subject of data set [11] is B16. Description: In vivo antitumor activity against B16 melanoma cells at a optimal dose measured as %ILS (%increase life span) at a dose 300 micro g/Kg/inj. The class given is functional, Mus musculus. An outline of the steps: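 BDF1 mice in groups of nine were implanted ip on day 0 with 0.2 mL of 1:5 (w/v) B16 melanoma brei; drugs were given ip. Survival is reported as median survival time in days with range, and as %ILS, with survivors counted on day 65 out of total injected.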

Data set [12] has as its system HT-29. Description: 50% inhibition of incorporationf precursor [3H]thymidine into RNA HT-29 cell lines. Format: functional, cell-based. The note with it: Homo sapiens, HT-29, 2 h; in the assay text read “[14C]uridine” for “[3H]thymidine”. Summed up: (§4)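 HT-29 colon carcinoma monolayers, 10^4 cells per well, five wells per concentration. Drug exposure lasted 2 h, with [³H]thymidine and [2-¹⁴C]uridine (0.5 μCi each) added for the last hour. Cells were washed, trypsinized, counted and precipitated onto glass-fiber filters with 10% TCA. Acid-precipitable radioactivity was measured. IC50 is the concentration inhibiting 50% of incorporation; data are averages of replicate experiments.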

For data set [13], the system named is MC-38. Kind of data set: Activity against advanced carcinoma C38 tumor in CDF1 Mice at dose 1.20 mg/kg measured as % inhibition of tumor. Conditions: Mus musculus. The class given is functional.
In data set [14] the test system is P388. Description: Antitumor activity in P388/S(AMD sensitive) in male BDF1 mice measured as optimal dose.
The species entered for data set [15] is Rattus norvegicus. Kind of data set: The formation of adrenochrome from epinephrine in the absence of SOD(super oxide dismutase). Format: functional. Summed up:
as §1

For data set [16], the system named is MC-38. Description: Mean survival time of treated / untreated group x100. (number of over 100-day survivors/number of total mice in the group) at a dose 0.15 mg/kg. Format: functional, Mus musculus. Summed up:
as §3

The subject of data set [17] is HT-29. Kind of data set: 50% inhibition of incorporationf precursor [3H]thymidine into DNA HT-29 cell lines. The class given is functional, cell-based. Conditions: Homo sapiens, HT-29, 2 h. Summed up:
as §4

The subject of data set [18] is MC-38. Description: Mean survival time of treated / untreated group x100. (number of over 100-day survivors/number of total mice in the group) at a dose 1.20 mg/kg. The class given is functional, Mus musculus. Conditions: dose 1.2 mg/kg. Summed up:
as §3

Data set [19] relates to MC-38. Kind of data set: Number of toxic deaths/number of mice in a group of non tumored mice treated in parallel with the tumor-bearing mice and observed for 100 days at a dose 1. 20 mg/Kg; value given as 4/9. The class given is toxicity, cell-based. The note with it: mouse, in vivo, 2400 h. Summed up: as §2
The subject of data set [20] is MC-38. Kind of data set: Activity against advanced carcinoma C38 tumor in CDF1 Mice at dose 0.15 mg/kg measured as % inhibition of tumor. The class given is functional. Conditions: Mus musculus.
For data set [21], the system named is MC-38. Kind of data set: Mean survival time of treated / untreated group x100. (number of over 100-day survivors/number of total mice in the group) at a dose 0.30 mg/kg. Format: functional, Mus musculus. Conditions: dose 0.3 mg/kg. An outline of the steps:
as §3

Data set [22] deals with MC-38. Description: Number of toxic deaths/number of mice in a group of non tumored mice treated in parallel with the tumor-bearing mice and observed for 100 days at a dose 0.15 mg/kg; value given as 1/9. Format: toxicity, organism-based. Details: dose 0.15 mg/kg. The note with it: mouse, in vivo, 2400 h. An outline of the steps:
as §2

For data set [23], the system named is P388. Kind of data set: Antitumor activity in P388/ADR (adriamycin resistant), in male BDF1 mice measured as optimal dose at dose 0.10-0.8 mg/kg.

The IC50 is the midpoint of a concentration-inhibition curve. A lower IC50 goes with greater potency. As usually defined, the inhibition in vivo is how much of the control response was suppressed. Low readings indicate a weak effect, high ones a strong effect. A word on the T/C: it is the result in the treated group divided by that in the control group, in per cent. What is called ILS is the gain in survival time of treated over control animals, in per cent. High values mean much gain in survival, low ones little gain in survival. `Cc1c2oc3c(C)c4oc(-c5ccccc5)nc4c(C(=O)N[C@@H]4C(=O)N[C@H](C(C)C)C(=O)N5CCC[C@H]5C(=O)N(C)CC(=O)N(C)[C@@H](C(C)C)C(=O)O[C@@H]4C)c3nc-2c(C(=O)N[C@@H]2C(=O)N[C@H](C(C)C)C(=O)N3CCC[C@H]3C(=O)N(C)CC(=O)N(C)[C@@H](C(C)C)C(=O)O[C@@H]2C)c(N)c1=O`: the results for the Adrenochrome formation result in data set [1] and in data set [15] were “Inhibited” and 18.8 nM min-1 (mg of protein)-1, respectively. The NADPH oxidation (nM min-1 (mg of protein)-1) in [2] was 65. Moreover, the IC50 turned out to be 0.78 µM in data set [3], 0.07 µM in [9], 0.068 µM in data set [12] and 0.58 µM in data set [17]. The compound further yielded an inhibition in vivo at 0.3 mg/kg in [4] of 70%. Also, the Toxic deaths in data set [5] stood at 0; in data set [6], 0; in [19] it was 4; in [22], 1. Further, in [7], the inhibition in vivo at 0.6 mg/kg worked out at 83%. In data set [8], this compound registered an MST of 59. Moreover, the T/C was 170% in data set [10], 103% in data set [16], 103% in [18] and 137% in data set [21]. Also, the ILS in data set [11] is recorded as 103%. Moreover, in [13], the inhibition in vivo at 1.2 mg/kg stood at 88%. The values for the optimal dose in data set [14] and in [23] were 0.35 mg/kg and 0.6 mg/kg, respectively. The inhibition in vivo at 0.15 mg/kg in data set [20] was determined as 29%.
